Measurements reported in ChEMBL document CHEMBL4422684, “Identification of novel lysine demethylase 5-selective inhibitors by inhibitor-based fragment merging strategy” (Bioorg Med Chem, 2019).
Active and inactive are the calls of the source. No cut-off for these calls is given here.

What was measured:
[1] = biological target: Lysine-specific demethylase 5B (Homo sapiens, UniProt Q9UGL1); experiment: Inhibition of human N-terminal FLAG/His-tagged KDM5B (2 to 751 residues) expressed in baculovirus infected Sf9 insect cells using H3(1-21)K4(Me3)-GGK(Biotin)/2-OG as substrate measured after 1 hr by Alphalisa assay
Sequence of Lysine-specific demethylase 5B (Q9UGL1 whole entry, the tested form may be a part): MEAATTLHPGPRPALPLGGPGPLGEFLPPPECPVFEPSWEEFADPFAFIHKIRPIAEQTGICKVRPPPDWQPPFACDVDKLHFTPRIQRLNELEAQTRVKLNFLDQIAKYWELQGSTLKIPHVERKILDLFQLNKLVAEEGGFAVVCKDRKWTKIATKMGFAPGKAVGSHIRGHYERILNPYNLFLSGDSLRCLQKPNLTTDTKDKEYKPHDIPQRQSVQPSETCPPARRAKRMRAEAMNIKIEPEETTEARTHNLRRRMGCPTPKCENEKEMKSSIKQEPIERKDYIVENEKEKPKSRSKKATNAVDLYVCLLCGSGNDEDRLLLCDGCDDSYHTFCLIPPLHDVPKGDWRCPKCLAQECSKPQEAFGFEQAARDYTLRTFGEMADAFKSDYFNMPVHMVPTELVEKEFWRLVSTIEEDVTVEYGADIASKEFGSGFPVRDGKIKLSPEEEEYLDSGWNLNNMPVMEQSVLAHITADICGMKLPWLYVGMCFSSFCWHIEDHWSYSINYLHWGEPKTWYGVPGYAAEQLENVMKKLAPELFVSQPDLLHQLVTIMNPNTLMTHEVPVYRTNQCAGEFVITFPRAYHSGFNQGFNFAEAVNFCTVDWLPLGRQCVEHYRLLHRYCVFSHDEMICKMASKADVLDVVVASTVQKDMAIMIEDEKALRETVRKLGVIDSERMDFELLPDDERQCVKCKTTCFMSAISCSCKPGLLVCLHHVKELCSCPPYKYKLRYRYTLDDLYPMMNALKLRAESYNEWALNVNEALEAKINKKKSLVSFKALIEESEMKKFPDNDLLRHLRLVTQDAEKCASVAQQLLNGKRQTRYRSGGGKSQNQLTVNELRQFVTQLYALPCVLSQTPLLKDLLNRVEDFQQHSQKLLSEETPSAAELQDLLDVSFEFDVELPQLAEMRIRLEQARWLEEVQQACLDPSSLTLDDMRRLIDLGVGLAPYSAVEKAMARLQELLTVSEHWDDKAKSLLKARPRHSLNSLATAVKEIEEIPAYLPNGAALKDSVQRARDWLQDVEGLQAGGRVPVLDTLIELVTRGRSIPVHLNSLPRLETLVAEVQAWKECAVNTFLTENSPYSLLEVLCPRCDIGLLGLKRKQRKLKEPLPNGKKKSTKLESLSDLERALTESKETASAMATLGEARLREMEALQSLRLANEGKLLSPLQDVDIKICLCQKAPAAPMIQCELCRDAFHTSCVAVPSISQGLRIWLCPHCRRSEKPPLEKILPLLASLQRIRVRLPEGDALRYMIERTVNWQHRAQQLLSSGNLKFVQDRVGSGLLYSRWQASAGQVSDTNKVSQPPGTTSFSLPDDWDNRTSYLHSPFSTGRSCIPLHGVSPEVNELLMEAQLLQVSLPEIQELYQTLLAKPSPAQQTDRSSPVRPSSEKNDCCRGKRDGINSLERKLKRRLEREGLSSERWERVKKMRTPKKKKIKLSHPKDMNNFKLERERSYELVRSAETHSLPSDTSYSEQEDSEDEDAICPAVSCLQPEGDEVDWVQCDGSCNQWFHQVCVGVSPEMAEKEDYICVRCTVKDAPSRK
Summary of the method: (§1)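 AlphaLISA demethylase assay in 50 mM HEPES pH 7.5, 0.1% BSA, 0.01% Tween 20 with DMSO. Enzyme and inhibitor combined, then peptide plus 2-OG (50 µM), Fe(II) (5 µM) and ascorbate (100 µM) in the added mix; 1 h at room temperature with shaking.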

[2] = biological target: Lysine-specific demethylase 6B (Homo sapiens, UniProt O15054); experiment: Inhibition of human C-terminal FLAG-tagged KDM6B (1043 to end residues) expressed in baculovirus infected Sf9 insect cells at 50 uM using H3(21-44)-K27(Me3)-GK(Biotin)/2-OG as substrate measured after 1 hr by Alphalisa assay relative to control; summary of the method: as §1
Sequence of Lysine-specific demethylase 6B (O15054 whole entry, the tested form may be a part): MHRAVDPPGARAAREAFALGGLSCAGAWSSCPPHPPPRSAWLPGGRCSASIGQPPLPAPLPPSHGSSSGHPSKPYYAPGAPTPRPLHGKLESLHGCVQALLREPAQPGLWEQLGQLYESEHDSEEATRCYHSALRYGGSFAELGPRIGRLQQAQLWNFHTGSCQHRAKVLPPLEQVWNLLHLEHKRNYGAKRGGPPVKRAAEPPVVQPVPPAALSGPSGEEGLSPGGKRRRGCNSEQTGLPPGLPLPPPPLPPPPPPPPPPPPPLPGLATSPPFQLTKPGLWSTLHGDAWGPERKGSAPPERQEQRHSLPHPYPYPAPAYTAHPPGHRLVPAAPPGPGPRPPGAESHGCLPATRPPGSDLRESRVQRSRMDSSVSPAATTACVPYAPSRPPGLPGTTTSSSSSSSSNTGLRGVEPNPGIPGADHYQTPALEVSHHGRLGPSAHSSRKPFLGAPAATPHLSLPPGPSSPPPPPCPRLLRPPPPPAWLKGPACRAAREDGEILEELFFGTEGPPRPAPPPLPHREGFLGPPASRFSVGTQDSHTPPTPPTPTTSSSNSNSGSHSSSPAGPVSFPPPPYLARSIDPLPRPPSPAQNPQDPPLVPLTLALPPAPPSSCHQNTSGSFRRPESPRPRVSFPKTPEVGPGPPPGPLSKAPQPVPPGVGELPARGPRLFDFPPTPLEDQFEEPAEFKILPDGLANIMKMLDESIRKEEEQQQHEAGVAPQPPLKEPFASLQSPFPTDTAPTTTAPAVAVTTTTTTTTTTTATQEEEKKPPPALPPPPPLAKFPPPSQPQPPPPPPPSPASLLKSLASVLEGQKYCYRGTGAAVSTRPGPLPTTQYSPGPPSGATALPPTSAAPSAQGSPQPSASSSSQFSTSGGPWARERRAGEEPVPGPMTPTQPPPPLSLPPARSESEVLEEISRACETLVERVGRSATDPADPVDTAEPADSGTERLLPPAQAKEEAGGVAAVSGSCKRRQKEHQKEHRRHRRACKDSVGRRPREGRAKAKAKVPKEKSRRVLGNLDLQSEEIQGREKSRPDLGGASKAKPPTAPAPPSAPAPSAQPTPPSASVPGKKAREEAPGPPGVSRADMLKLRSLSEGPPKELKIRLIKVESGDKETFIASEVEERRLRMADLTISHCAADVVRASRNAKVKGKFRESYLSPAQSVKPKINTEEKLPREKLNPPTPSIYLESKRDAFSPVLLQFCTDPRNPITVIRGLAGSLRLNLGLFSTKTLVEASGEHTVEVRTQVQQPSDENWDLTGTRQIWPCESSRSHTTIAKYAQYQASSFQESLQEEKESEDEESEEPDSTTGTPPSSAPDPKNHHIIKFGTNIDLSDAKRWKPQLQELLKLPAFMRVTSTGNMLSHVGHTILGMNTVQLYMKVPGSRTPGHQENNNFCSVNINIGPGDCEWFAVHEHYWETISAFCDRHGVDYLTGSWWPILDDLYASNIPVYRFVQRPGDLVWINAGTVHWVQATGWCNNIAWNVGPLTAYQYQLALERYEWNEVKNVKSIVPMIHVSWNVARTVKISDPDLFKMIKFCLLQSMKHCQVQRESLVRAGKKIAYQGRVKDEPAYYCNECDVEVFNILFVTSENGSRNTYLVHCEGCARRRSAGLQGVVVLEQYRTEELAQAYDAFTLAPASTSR

[3] = biological target: Lysine-specific demethylase 5C (Homo sapiens, UniProt P41229); experiment: Inhibition of full-length human N-terminal FLAG/His-tagged KDM5C (2 to 1560 residues) expressed in baculovirus infected Sf9 insect cells using H3(1-21)K4(Me3)-GGK(Biotin)/2-OG as substrate measured after 1 hr by Alphalisa assay; summary of the method: as §1
[4] = test system: MDA-MB-231; experiment: Growth inhibition of human MDA-MB-231 cells at 50 uM after 72 hrs by Alamar blue staining based fluorescence assay; type: functional, cell-based
Summary of the method: (§2)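 A549 or MDA-MB-231 cells seeded at 2 × 10^3 per well, left 24 h at 37 °C, then given compounds in medium for 72 h at 37 °C, 5% CO2. AlamarBlue added for a further 3 h at 37 °C; fluorescence read at ex 540/em 590 nm and % growth calculated from it. A549 in RPMI1640/10% FBS; MDA-MB-231 in L-15 with 2 mM glutamine/10% FBS.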

[5] = test system: A549; experiment: Growth inhibition of human A549 cells after 72 hrs by Alamar blue staining based fluorescence assay; type: functional; conditions: A549, 72 h; summary of the method: as §2
[6] = biological target: T1, Lysine-specific demethylase 4A (Homo sapiens) (UniProt O75164); experiment: Inhibition of human N-terminal His-tagged KDM4A (1 to 350 residues) expressed in Escherichia coli at 50 uM using H3(21-44)-K36(Me3)-GK(Biotin)/2-OG as substrate measured after 1 hr by Alphalisa assay relative to control; summary of the method: as §1
T1 sequence (whole entry): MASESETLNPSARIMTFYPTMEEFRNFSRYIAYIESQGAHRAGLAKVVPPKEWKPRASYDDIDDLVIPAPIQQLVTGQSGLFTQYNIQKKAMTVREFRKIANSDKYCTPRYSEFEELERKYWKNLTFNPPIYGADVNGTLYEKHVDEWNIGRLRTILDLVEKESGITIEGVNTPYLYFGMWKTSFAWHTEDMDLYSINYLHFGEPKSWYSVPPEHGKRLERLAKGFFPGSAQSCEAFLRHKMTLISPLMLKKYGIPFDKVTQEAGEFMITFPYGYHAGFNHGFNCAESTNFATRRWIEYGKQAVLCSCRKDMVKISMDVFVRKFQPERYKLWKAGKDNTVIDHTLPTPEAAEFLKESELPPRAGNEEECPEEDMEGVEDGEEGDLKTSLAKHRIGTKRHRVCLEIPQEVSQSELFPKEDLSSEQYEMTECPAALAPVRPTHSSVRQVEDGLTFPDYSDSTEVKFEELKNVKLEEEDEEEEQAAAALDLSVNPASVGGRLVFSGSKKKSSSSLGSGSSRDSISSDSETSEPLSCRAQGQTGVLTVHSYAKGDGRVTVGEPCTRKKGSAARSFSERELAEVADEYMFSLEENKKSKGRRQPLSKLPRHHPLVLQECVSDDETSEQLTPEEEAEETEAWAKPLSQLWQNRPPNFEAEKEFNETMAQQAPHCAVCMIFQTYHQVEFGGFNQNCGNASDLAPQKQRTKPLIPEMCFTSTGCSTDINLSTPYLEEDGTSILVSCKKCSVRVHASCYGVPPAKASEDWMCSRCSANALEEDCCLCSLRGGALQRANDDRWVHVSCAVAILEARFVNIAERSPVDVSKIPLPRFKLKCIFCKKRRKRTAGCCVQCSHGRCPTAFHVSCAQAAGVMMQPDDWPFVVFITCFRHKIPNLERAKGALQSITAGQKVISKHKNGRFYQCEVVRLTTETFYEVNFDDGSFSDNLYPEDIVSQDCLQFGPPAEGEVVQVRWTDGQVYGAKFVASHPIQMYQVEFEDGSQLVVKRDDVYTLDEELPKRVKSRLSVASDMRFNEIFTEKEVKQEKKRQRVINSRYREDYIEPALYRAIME

[7] = test system: A549; experiment: Growth inhibition of human A549 cells at 50 uM after 72 hrs by Alamar blue staining based fluorescence assay; type: functional, cell-based; summary of the method: as §2
[8] = biological target: T2, Lysine-specific demethylase 5A (Homo sapiens, UniProt P29375); experiment: Inhibition of human C-terminal FLAG-tagged KDM5A (1 to 1090 residues) expressed in baculovirus infected Sf9 insect cells using H3(1-21)K4(Me3)-GGK(Biotin)/2-OG as substrate measured after 1 hr by Alphalisa assay; summary of the method: as §1
T2 sequence (P29375 whole entry, the tested form may be a part): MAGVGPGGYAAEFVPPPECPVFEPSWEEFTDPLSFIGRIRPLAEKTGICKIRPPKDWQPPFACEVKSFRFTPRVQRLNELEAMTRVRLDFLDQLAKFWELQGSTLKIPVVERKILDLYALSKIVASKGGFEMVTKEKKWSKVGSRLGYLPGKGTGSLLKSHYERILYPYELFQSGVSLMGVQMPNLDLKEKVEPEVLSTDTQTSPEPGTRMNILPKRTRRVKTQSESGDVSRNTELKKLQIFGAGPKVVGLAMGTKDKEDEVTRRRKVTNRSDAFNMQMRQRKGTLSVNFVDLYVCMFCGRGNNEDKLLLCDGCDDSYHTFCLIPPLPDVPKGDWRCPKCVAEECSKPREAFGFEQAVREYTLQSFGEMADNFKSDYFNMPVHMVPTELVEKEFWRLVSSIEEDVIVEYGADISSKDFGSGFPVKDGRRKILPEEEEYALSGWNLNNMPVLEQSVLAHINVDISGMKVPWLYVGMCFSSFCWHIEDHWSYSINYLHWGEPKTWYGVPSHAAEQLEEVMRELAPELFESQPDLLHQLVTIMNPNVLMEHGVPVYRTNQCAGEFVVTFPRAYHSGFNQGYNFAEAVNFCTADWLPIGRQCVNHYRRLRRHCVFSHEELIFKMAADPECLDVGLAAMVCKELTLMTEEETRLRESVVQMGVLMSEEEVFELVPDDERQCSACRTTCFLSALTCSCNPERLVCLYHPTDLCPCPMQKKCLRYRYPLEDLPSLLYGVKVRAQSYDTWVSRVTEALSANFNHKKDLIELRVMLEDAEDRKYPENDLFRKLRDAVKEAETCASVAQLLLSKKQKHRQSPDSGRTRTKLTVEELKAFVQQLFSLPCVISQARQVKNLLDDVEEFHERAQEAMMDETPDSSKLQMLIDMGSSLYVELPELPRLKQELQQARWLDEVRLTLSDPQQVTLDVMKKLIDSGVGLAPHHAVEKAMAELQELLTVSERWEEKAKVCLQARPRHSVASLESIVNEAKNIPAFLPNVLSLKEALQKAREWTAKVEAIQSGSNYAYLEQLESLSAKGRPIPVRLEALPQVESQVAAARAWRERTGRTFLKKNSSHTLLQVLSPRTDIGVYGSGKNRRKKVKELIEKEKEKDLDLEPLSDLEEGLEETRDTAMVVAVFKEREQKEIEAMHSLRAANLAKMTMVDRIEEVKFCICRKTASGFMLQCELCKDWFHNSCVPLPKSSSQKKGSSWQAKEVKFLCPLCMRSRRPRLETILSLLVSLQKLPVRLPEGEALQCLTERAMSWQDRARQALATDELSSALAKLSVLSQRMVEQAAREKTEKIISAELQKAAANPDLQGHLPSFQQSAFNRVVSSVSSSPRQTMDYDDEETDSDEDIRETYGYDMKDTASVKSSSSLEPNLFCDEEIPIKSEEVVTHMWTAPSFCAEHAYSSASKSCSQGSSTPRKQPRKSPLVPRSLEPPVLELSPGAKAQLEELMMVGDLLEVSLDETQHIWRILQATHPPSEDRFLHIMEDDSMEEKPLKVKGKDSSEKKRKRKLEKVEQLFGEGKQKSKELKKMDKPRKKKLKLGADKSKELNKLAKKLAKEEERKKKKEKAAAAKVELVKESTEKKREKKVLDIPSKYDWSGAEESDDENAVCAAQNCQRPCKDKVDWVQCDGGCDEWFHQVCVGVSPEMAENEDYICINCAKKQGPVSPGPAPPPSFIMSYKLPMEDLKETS

[9] = biological target: T2, Lysine-specific demethylase 5A; experiment: Inhibition of human C-terminal FLAG-tagged KDM5A (1 to 1090 residues) expressed in baculovirus infected Sf9 insect cells at 1 uM using H3(1-21)K4(Me3)-GGK(Biotin)/2-OG as substrate measured after 1 hr by Alphalisa assay relative to control; summary of the method: as §1

Row | SMILES | IC50 [1] | inhibition [2] | IC50 [3] | growth inhibition (GI) [4] | GI50 [5] | inhibition [6] | growth inhibition (GI) [7] | IC50 [8] | inhibition [9]
1 | CCCCCCN(C)CCc1ccc(-c2[nH]c3c(C#N)cnn3c(=O)c2C(C)C)cc1 | 1.34 nM | 22.7% | 6.24 nM | Active | 29600 nM | 71% | Active | 4.37 nM | –
2 | CC(C)c1c(-c2ccccc2)[nH]c2c(C#N)cnn2c1=O | 337 nM | – | 3010 nM | Active | > 50000 nM | 61.1% | inactive | – | 68.9%
3 | CCCCCN(C)CCCCC(=O)N(O)CCC(=O)O | 9240 nM | 17.8% | 28900 nM | – | – | 25.4% | – | 2700 nM | 30.8%
4 | CCCCCCN(C)Cc1ccc(-c2[nH]c3c(C#N)cnn3c(=O)c2C(C)C)cc1 | 51.1 nM | 29.1% | 5.84 nM | Active | 40000 nM | 32.5% | Active | 22.7 nM | 97.9%
